Data: PubChem BioAssay AID588478 (ICCB-Longwood Screening Facility, Harvard Medical School, 2011)
Values joined by “and” are separate entries in the source; they are usually repeats but may differ in a detail not shown here. Equal values may be shown once. Screen size: about 330,000 compounds; about 1,100 (0.33%) were called active. This is one part of a sample in which actives are shown more often than they occur.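 Rule for the calls: active = mean inhibition over replicate wells above about 20% (limit read from the data); inactive = the rest.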

Each compound was assayed against Ubiquitin carboxyl-terminal hydrolase isozyme L5 (Homo sapiens) (UniProt Q9Y5K5) (assay: inhibitors of human UCH37 deubiquitinase, primary screen, biochemical, Ub-AMC cleavage, fluorescence (AID 588478;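 note: 0% = compound-free wells with enzyme and 100% = wells lacking proteasome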)). Conditions: purified proteasome/UCH37, Ub-AMC cleavage fluorescence; stronger effect = higher value; concentration not given here.
Method in brief: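 Test system – human UCH37 enzyme supplied as purified proteasome complex · Incubation – 30 min preincubation with enzyme, 25 min cleavage at room temperature · Detection – AMC fluorescence from Ub-AMC cleavage, excitation 355 nm, emission 460 nm · Benchmarks – no-proteasome wells (full inhibition) and compound-free wells (no inhibition)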

Ubiquitin carboxyl-terminal hydrolase isozyme L5 (Homo sapiens), sequence (Q9Y5K5 whole entry, looked up): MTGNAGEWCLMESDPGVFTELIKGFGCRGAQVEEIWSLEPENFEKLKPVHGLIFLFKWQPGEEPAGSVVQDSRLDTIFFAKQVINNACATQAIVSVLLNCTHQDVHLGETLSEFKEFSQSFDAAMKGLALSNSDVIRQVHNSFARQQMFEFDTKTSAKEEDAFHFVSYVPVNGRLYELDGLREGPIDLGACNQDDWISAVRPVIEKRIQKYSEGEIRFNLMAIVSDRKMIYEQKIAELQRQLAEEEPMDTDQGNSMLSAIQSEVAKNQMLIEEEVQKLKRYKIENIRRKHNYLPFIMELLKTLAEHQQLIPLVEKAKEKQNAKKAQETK

inhibition, inactive:
COc1ccccc1C=NNc1cc(C)nc2ccc(C)cc12 -45.9%
Nc1nnnn1CC(=O)NN=Cc1cc([N+](=O)[O-])ccc1Cl 4.32%
COc1ccc(C(C)=NNC(=O)CN(c2ccc(OC)cc2)S(=O)(=O)c2ccccc2)cc1 3.13%
Cc1cc(C(=O)NN=C2CC(=O)CC(C)(C)C2)c2ccccc2n1 6.67%
Cc1ccc(NC(=O)Nc2cccnc2)cc1 0.429%
Cc1cc(C=NO)c(C)n1-c1ccccc1 -2.23%
CCOc1cc(C=NO)ccc1OS(=O)(=O)c1ccc(C)cc1 -0.715%
Cc1cc(Nc2ccc(C(=O)N3CCCCC3)cc2)c2cccc(C)c2n1 7.53%
CCC1SC(C)CC(=NNC(N)=O)C1C (centres undefined) 1.74%
CCOc1ccc(C=NNC(=O)CN2CCCCC2)cc1OCC 4.23%
O=c1c(=Cc2ccco2)sc2nc(-c3ccccc3Br)nn12 4.51%
O=c1[nH]c(CSc2ccccc2)nc2c1oc1ccccc12 3.26%
Cc1nn(-c2ccccc2)c(C)c1C=NNC(=O)c1cccs1 2.82%
Cn1cc([N+](=O)[O-])c(C(=O)NN=Cc2ccc([N+](=O)[O-])cc2)n1 11.9%
CC(=NNc1ccccc1C(=O)O)c1cccs1 10.1%
N#CCC(=O)NN=Cc1cn(Cc2cccc3ccccc23)c2ccccc12 1.26%
CCCS(=O)(=O)N1CCC(C(=O)NCCCN(C)Cc2ccccc2)CC1 -3.1%
Cc1ccc(C=NNC(=O)CSc2nc3ccccc3c(=O)n2-c2ccccc2)s1 4.54%
COc1cc(C=NN(C)C)ccc1OC(=O)c1cccs1 0.992%
O=C(O)c1cc(NN=Cc2ccncc2)ccc1Cl 14.4%
CC(CC(=O)Nc1cc(C)ccn1)=NNC(=O)c1cccc(C)c1O -6.85%
COC(=O)NN=C(C)c1cccs1 2.45%
COc1ccc(C(C)=NNc2ccc(C(=O)O)cc2)cc1OC 12.1%
COc1cc(C=NNS(=O)(=O)c2ccc(C)cc2)ccc1OCc1ccc(C(=O)O)cc1 3.97%
O=C(Cc1cccs1)NN=Cc1ccc(O)cc1 1.44%
Cc1nn(Cc2ccc(Cl)cc2Cl)c(Cl)c1C=NNC(=O)CNc1cccc(C(F)(F)F)c1 5.09%
O=C(CN1C(=O)c2ccccc2S1(=O)=O)NC1CCCCC1 0.614%
CC(=O)Oc1ccc2c(c1)C(=O)c1ccccc1C2=O 6.5%
COc1cccc(C=NNC(=S)NC2CC3CCC2C3)c1OC (centres undefined) 2.43%
CN(Cc1ccccc1)C(=O)c1cccc(C(=O)N(C)Cc2ccccc2)c1 0.499%
CCOC(=O)N1CCN(C(=O)Cc2ccc(-n3c(=S)[nH]c4ccccc4c3=O)cc2)CC1 2.68%
S=c1[nH]nc(-c2cccc(Cl)c2)n1N=Cc1ccc(-c2ccccc2Br)o1 8%
CC(C)(C)OC(=O)NCCC(=O)NN=Cc1ccc2nccnc2c1 3.74%
CCS(=O)(=O)N1CCCC(C(=O)NCc2ccc(C)cc2)C1 (centres undefined) 9.8%
C=C1CC(C(=O)NN=Cc2ccccc2)C1 1.24%
Cc1nnsc1C(=O)NN=Cc1ccccc1Cl 2.87%
COC(=O)[C@H](Cc1ccccc1)NC(=O)[C@@H]1C[C@H]1[C@@H](NC(=O)OCc1ccccc1)c1ccccc1 1.36%
Cc1cc(=O)n2nc(N3CCC(C(=O)Nc4c(F)c(F)c(F)c(F)c4F)CC3)sc2n1 -5.44%
O=C(O)c1ccc2c(c1)C(=O)N(NC(=O)c1ccc(O)cc1)C2=O 7.31%
CCCC=NNc1nnc(Cc2ccc(OC)c(OC)c2)c(=O)[nH]1 2.12%
O=C(NN=Cc1cc2cc3c(cc2nc1Cl)OCO3)c1ccncc1 -62.6%
CCCn1c(C2CCCN2c2nc(-c3ccc(C)cc3)cs2)nc2cc(Cl)c(N3CCCCC3)cc21 (centres undefined) 3.86%
CCC(=NNC(=O)Cc1ccc(Br)cc1)c1cccs1 0.706%
N#Cc1c2c(c(-c3ccccc3)[nH]c1=O)CCCC2 -49.7%
COc1ccc(C(=O)NCC(=O)NN=Cc2cn[nH]c2-c2ccccc2)cc1 1.68%
O=C(NN=C(c1ccccc1)c1cccnc1)c1ccc(O)cc1 4.07%
CN(C)C=Nc1sc2c(c1C#N)CCC2 9.38%
N#C/C(=C\c1ccc(O)c(O)c1)C(=O)NCc1ccccc1 4.82%
O=C(NN=Cc1ccc(-c2ccccc2[N+](=O)[O-])o1)C1COc2cc3ccccc3cc2O1 (centres undefined) 7.82%
COc1ccc(C=NNC(=O)CSCC(=O)Nc2ccccc2)cc1 2.55%
Cc1nn(-c2ccccc2)c(Cl)c1C=NO 1.54%
Cc1cccc(-c2cc(C(=O)NN=Cc3cccnc3)c3ccccc3n2)c1 1.54%
O=C(CNC(=O)c1cccc(Cl)c1)NN=Cc1cccnc1 3.41%
COc1ccc(C(=O)OCC(=O)Nc2ccc3[nH]c(=O)[nH]c3c2)c(OC)c1OC 0.187%
COC(=O)c1ccc(-c2ccc(C=NN3C(=O)C4C5C=CC(CC5)C4C3=O)o2)cc1 (centres undefined) -1.63%
CCC(=NNC(=O)Nc1nonc1N)c1ccc(OC)c(OC)c1 2.18%
COc1ccc(C(=O)COC(=O)c2ccc([N+](=O)[O-])s2)cc1OC 4.79%
S=c1[nH]nc(-c2ccccc2)n1N=Cc1ccc(-c2ccccc2Cl)o1 5.56%
CSc1cc(C=NO)c(SC)s1 3.15%
C=CCN1C=C2C(=O)C(C)(OC(=O)CCc3ccccc3)C(=O)C=C2C=C1c1ccc(C#N)cc1 (centres undefined) -31%
CON=C(C(=O)N[C@@H]1C(=O)N2C(C(=O)O)=C(COC(C)=O)CS[C@H]12)c1csc(N)n1 2.25% and 5.96%
CC(=O)n1cc(C=NNC(=O)c2ccc(Cl)cc2)c2ccccc21 2.16%
COc1cccc(C=NNc2cc(-n3nc(C)cc3-c3ccccc3)ncn2)c1O 3.24%
CC(C)N(C(=O)CSc1nc(COc2ccccc2)nc2ccccc12)C(C)C 2.03%
CCCOc1ccc(/C(O)=C2/C(=O)C(=O)N(CCN(C)C)C2c2ccc(OC)c(OC)c2)cc1 (centres undefined) 9.6%
O=C(NC1CCCC1)C(c1ccco1)N(C(=O)c1ccco1)c1ccc(F)cc1 (centres undefined) 1.87%
CC(CC(=O)Nc1ccc(Cl)cc1Cl)=NNC(=O)c1ccncc1 0.597%
O=C(/C=C/c1ccc(N2CCOCC2)cc1)c1ccccc1 -0.318%
Clc1ccc(-c2csc(NN=Cc3cccnc3)n2)cc1 7.34%
CC(=O)NC(=S)Nc1ccc(NC(=S)NC(=O)c2ccc([N+](=O)[O-])cc2)cc1 5.88%
O=C(CNC(=O)c1ccncc1)NN=Cc1cccc([N+](=O)[O-])c1 1.21%
Cc1ccc(-c2csc(N3CCN(c4cc5c(cc4Cl)nc(-c4ccncc4)n5CCOCCO)CC3)n2)cc1 -1.15%
CCCOc1ccc(-c2c(C(=O)NN=Cc3ccccc3)nnn2-c2nonc2N)cc1 5.85%
COc1ccc(C(C)=NNC(=O)c2ccc(N(C)C)cc2)cc1 3.67%
CC(C)COc1ccc(C(=O)OCC(=O)NCCC2=CCCCC2)cc1 1.87%
CCN1C[C@@H]2[C@@H]3C(=O)N(Cc4ccccc4)C(=O)[C@@H]3[C@](Cc3ccccc3)(C(=O)OC)N2C1=NC1CCCCC1 -0.224%

inhibition, active:
CC(C)NC(=O)/C(C#N)=C\c1ccc(N(C)C)c(Br)c1 35.8%
O=C(O)c1cc(C(=O)O)cc(-c2ccc(C=c3sc4nc5ccccc5n4c3=O)o2)c1 22.2%
CC[n+]1cc(C)ccc1/C=C/c1ccc(N(C)C)cc1 20.6%
Cn1ccc(=Nc2ccc(NC(=O)c3ccc(N=c4ccn(C)c5ccc([N+](=O)[O-])cc45)cc3)cc2)cc1 27.5%
O=c1ccc2c(-c3ccccc3S(=O)(=O)O)c3ccc(O)c(O)c3oc-2c1O 29%
Cc1cc(C)c[n+](-c2[nH]c(=O)sc2C=NNC([S-])=Nc2ccccc2)c1 23%
CC(=O)N1C(=O)/C(=C2\SC(=S)N(NC(=O)c3ccc(O)cc3)C2=O)c2ccccc21 40.9%
CCN1C[C@@H]2[C@@H]3C(=O)N(Cc4ccccc4)C(=O)[C@@H]3[C@](C)(C1=O)N2C(=O)c1ccc(C(C)(C)C)cc1 28.4%
O=C1C(Cl)=C(Oc2ccccc2)C(=O)c2ccccc21 73.8%
CCN(CC)C(=O)c1nc[nH]c1C(=O)N(C)Cc1ccccc1 26.1%
COCCN1C=C2C(=O)C(C)(OC(=O)C3CCCC3)C(=O)C=C2C=C1c1ccsc1 (centres undefined) 46.2%
COc1nc(Oc2ccc(=O)n(C)n2)nc(N(C)C)n1 29.8%
N#CC(=C(O)CCl)c1nnc2n1CCCCC2 31.4%
Nc1c(Cl)cc(-c2csc(N3CCCC3c3nc4cc(Cl)c(Cl)cc4n3CCOCCO)n2)cc1Cl (centres undefined) 28%
CCOC(=O)c1cccc(NC(=O)c2ccc(F)cc2F)c1 24.8%
O=C1NNC(c2ccccc2)=N/C1=C\c1ccc(Cl)cc1 21.1%
CC(C)CC[n+]1ccn(C2=C([O-])c3ccccc3C(=O)/C2=N\S(=O)(=O)c2ccccc2)c1 32.4%
O=C(c1ccc(-n2cnnn2)cc1)N1CCN(C(c2ccccc2)c2ccccc2)CC1 26.6%
